Compounds with a hit are over-represented: about 5.8% of the library has one in this group of screens.
WT yeast gro inh: growth inhibition of WT yeast, mitochondrial fusion screen. 190,000 compounds, 2.1% hits. inhibition, % at 10 µM. mitochondrial fusion phenotypic screen, WT strain; in the data active means inhibition above about 58%; tested in S. cerevisiae
RBBP9 inh: inhibitors of human serine hydrolase RBBP9. inhibition, % at 7.94 µM. O75884. 220,000 compounds, 0.2% hits. AID 1515. recombinant RBBP9, FP-Rh probe fluorescence polarization;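 active means inhibition above the campaign mean of all tested compounds plus 3 SD, cut at about 14% in these data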;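 further: plate controls were DMSO wells with RBBP9 for no effect and wells lacking RBBP9 protein for full effect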
Target sequence (O75884 whole entry, looked up): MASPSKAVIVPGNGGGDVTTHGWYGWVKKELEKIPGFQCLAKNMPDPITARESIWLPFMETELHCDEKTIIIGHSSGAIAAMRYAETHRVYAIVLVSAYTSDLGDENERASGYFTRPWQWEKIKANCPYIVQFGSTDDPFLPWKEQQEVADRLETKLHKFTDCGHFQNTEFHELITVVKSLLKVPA
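System: RBBP9 protein | Quantity: 2.5 µM RBBP9 dispensing solution, before mixing | Reagent: FP-Rh probe, 375 nM dispensing solution | Timing: Enzyme-compound preincubation 30 min, then probe labeling 45 min, 25 °C | Measured by: Fluorescence polarization | Read-out: % inhibition | Replication: One well per compound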
ROMK primary: modulates human ROMK potassium channel activity | 130,000 compounds, 2% hits | Tet-inducible ROMK, thallium flux fluorescence; actives lie on both sides | B-score at 10 µM | P48048;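 active means signal ratio slope over the read window, or its plate-corrected B-score, at least 3 SD from the plate mean, either direction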;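 further: B-score of the F/F0 ratio slope over 7 to 12 s after thallium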
Target sequence (P48048 whole entry, looked up): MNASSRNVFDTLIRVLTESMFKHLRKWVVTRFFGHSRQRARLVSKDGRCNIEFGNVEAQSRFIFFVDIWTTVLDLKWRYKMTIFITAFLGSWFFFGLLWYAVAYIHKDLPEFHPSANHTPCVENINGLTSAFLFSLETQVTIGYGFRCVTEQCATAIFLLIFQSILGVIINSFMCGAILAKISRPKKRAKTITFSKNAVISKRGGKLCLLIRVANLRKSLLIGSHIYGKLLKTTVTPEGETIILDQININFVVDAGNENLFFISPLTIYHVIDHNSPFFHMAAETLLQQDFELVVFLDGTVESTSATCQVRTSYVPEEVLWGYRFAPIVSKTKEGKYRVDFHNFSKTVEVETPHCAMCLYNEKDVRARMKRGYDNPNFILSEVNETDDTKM
KCC2 mod: modulators of human KCC2 chloride dependent transport. KCC2 cells, thallium flux FluoZin-2 fluorescence. 190,000 compounds, 2.2% hits. Q9H2X9. B-score of Tl+ flux slope (higher = more flux/activation; lower = inhibition) at 10 µM;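 active means thallium flux slope and its plate-corrected score both differing from the plate sample mean at a set confidence after two filtering rounds, in either direction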;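 further: slope of fluorescence scaled to starting intensity during 10 to 20 s after thallium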
14-3-3 Bad inh: disrupts binding of bovine 14-3-3 zeta to phospho-Bad peptide; TR-FRET 14-3-3zeta/Dy647-pBad peptide displacement, 1 h; AID 781; P63103; 220,000 compounds, 0.71% hits; inhibition, % at 21.7 µM;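 active means inhibition above about 70%, limit read from the data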;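 further: 0% = full 14-3-3 plus peptide FRET controls and 100% = background without 14-3-3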
Target sequence (P63103 whole entry, looked up): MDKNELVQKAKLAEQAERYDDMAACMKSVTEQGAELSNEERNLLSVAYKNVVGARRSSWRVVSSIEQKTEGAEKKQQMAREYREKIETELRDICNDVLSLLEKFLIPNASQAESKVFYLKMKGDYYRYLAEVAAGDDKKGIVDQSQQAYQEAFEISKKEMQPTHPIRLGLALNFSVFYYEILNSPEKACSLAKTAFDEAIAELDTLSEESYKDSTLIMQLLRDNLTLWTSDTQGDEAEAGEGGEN
p47phox inh: p47phox (human) inhibition; P14598; p47phox/p22phox peptide binding, fluorescence polarization, 2 h; inhibition, % at 24.7 µM; 220,000 compounds, 0.53% hits; AID 1274;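 active means inhibition above about 30%, limit read from the data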;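 further: 0% = p47phox with labelled peptide and 100% = labelled peptide alone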
KCC2 sec1: confirmation of human KCC2 transport modulators; 3,700 compounds, 15% hits; HEK293-KCC2, thallium flux, FluoZin2 fluorescence; hits give high values; shares compounds with KCC2 mod; normalised thallium flux (F/F0 slope) at 10 µM;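 active means thallium flux slope above the same plate's solvent-only control mean plus 3 SD; inconclusive means the two replicate wells disagree; inactive means no significant difference from solvent-only control wells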
KCC2 bumet counter: thallium flux persisting under bumetanide in KCC2 cells, counter-screen secondary assay. shares compounds with KCC2 mod. normalized thallium flux at 10 µM. 3,700 compounds, 49% hits. HEK293-KCC2 + bumetanide/ouabain, thallium flux FluoZin2; hits give high values;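 active means thallium entry rate above the same plate's blocked-transporter control wells by more than 3 SD; inconclusive means the two repeat wells disagree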;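 further: raw slope of fluorescence over initial fluorescence between 10 and 20 s after thallium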
KCC2 secondary2: confirmation of human KCC2 transport modulators; shares compounds with KCC2 mod; AID 1715; normalized thallium flux at 10 µM; HEK293-KCC2, thallium flux FluoZin2 fluorescence; actives lie on both sides; F/F0 rise rate, 10–20 s post-thallium; 3,700 compounds, 23% hits;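 active means thallium flux slope more than 3 SD above or below the plate's solvent-only control mean, mostly below; inconclusive means the two repeat wells disagreed; inactive means no significant shift from solvent-only controls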;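 further: raw slope with 0.1% DMSO as baseline and bumetanide as block control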
HEK293 Tl flux: counter-screen for KCC2 modulators: effect in parental HEK293 cells; shares compounds with KCC2 mod; thallium flux FluoZin2, ouabain; baseline-ratio fluorescence slope, 10–20 s after thallium; thallium flux rate (normalised fluorescence) at 10 µM; 3,700 compounds, 46% hits; AID 1716;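 active means thallium flux rate significantly above the same plate's solvent-only control wells, beyond their mean plus 3 SD; inconclusive means the two replicate wells gave conflicting results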
KCC2 ouabain: confirmation of human KCC2 modulators with ouabain. HEK293-KCC2, thallium flux FluoZin2 fluorescence; bidirectional: low = inhibitor, high = activator. 3,700 compounds, 48% hits. shares compounds with KCC2 mod. raw Tl+ flux slope (below DMSO = inhibition, above = activation) at 10 µM. AID 1717;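 active means thallium flux slope beyond 3 SD from same-plate DMSO control mean in most replicates, usually higher, sometimes lower; inconclusive means repeat tests gave conflicting results; inactive means no significant difference from controls in most replicates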;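 further: slope of initial-normalized fluorescence between seconds 10 and 20 after thallium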
HEK counter2: counter-screen for KCC2 modulators: effect in parental HEK293 cells; thallium flux slope at 10 µM; shares compounds with KCC2 mod; 3,700 compounds, 33% hits; thallium flux FluoZin-2 fluorescence slope;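 active means thallium flux slope above the same plate's solvent-control mean plus 3 SD in both duplicate wells; inconclusive means duplicate wells that disagreed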;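 further: run without ouabain in cells lacking the KCC2 cotransporter; slope of fluorescence scaled to its starting value between 10 and 20 s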
The depositor's hits bear a star; i = inactive; ? = inconclusive; / = not tested or not shown.

SMILES | WT yeast gro inh | RBBP9 inh | ROMK primary | KCC2 mod | 14-3-3 Bad inh | p47phox inh | KCC2 sec1 | KCC2 bumet counter | KCC2 secondary2 | HEK293 Tl flux | KCC2 ouabain | HEK counter2
CC(C)OCCCn1c(-c2ccc(Br)cc2)c[nH]c1=S | 32 | -4 | 0.22 | 9.5* | -8 | -4 | 0.0094 | 0.043* | 0.036 | 0.02* | 0.04* | 0.013*
O=C(NNC(=O)C1CC2CCC1C2)c1sc2ccccc2c1Cl (stereo not drawn) | 7 | 2 | / | 9.5* | -3 | -9 | 0.01 | 0.041* | 0.031 | 0.019* | 0.025 | 0.012*
COC(=O)CSc1nnc(SCc2ccccc2)s1 | 4 | -2 | 0.28 | / | -1 | 2 | 0.0058 | ? | 0.021* | 0.006* | 0.012* | 0.0087
Cc1cc(=O)oc(C)c1C(=O)NCCc1ccccc1 | 17 | 2 | -0.17 | 0.0049 | 5 | 3 | / | / | / | / | / | /
COc1ccc(NC(=S)N2CCNC(=O)C2CC(=O)Nc2cccc(Cl)c2C)cc1 (stereo not drawn) | 12 | -5 | -0.69 | 0.92 | 15 | -14 | / | / | / | / | / | /
CC(=O)Nc1ccc2nc(CN3CCC(CO)(CCc4ccccc4)CC3)ccc2c1 | / | -2 | / | 0.41 | 3 | -10 | / | / | / | / | / | /
Cc1cc(-c2ccccc2)c(C#N)c(=S)[nH]1 | 13 | -4 | / | 6.9* | -2 | 4 | 0.017* | 0.028* | 0.034 | 0.016* | 0.028 | 0.012*
CCOc1ccc(-n2c(C)cc(/C=C3/C(=N)N4C(=NC3=O)SN=C4S(C)(=O)=O)c2C)cc1 | -14 | -4 | -0.021 | -1.7 | -26 | -53 | / | / | / | / | / | /
CCOc1ccc(Nc2n[nH]c(=S)s2)cc1 | -27 | 4 | / | -5.3* | -5 | -6 | ? | 0.0053 | 0.02* | 0.0083 | ? | 0.011
O=C(COC(=O)c1ccc([N+](=O)[O-])s1)NCc1ccccc1 | 20 | -8 | / | -0.00082 | 3 | -11 | / | / | / | / | / | /
Fc1ccc(CSc2nncn2NC/C=C/c2ccccc2)cc1 | 23 | 1 | / | / | -7 | -8 | 0.0082 | 0.004 | ? | 0.0067 | ? | 0.0092
CN(C)/C=C1\C(=O)N(c2ccc(Cl)cc2)CS1(=O)=O | -24 | -7 | / | -0.57 | -9 | -4 | / | / | / | / | / | /
CCCCc1nnc(NC(=O)Cn2cnc3ccccc3c2=O)s1 | -11 | 3 | -0.46 | 0.61 | -10 | 9 | / | / | / | / | / | /
Nc1c2ccccc2nc2ccccc12 | / | -7 | / | -0.87 | 1 | 6 | / | / | / | / | / | /
CCN(CC)CCn1c(=S)[nH]c2ccc(Br)cc2c1=O | 9 | 5 | -0.25 | 17* | -2 | -6 | 0.017 | 0.017* | 0.031 | 0.011* | 0.02 | ?
Cc1noc(/C=C/c2ccco2)c1S(=O)(=O)N1CCC(C(=O)N2CCc3ccccc3C2)CC1 | 19 | -9 | / | -0.53 | -4 | -110 | 0.0054 | 0.0046 | 0.026* | 0.0072 | ? | 0.01
CC1=CC(C)(C)n2c(O)c(N=NC(N)=S)c3cc(C)cc1c32 | -11 | -9 | -0.91 | 8.7* | -7 | 0 | 0.012* | 0.033* | 0.03 | 0.016* | ? | 0.011*
CC1CCCC(C)N1c1nnc(NC(=O)c2cc(-c3ccc(Br)cc3)on2)s1 (stereo not drawn) | 53 | -10 | / | 12* | -12 | -58 | 0.0087 | 0.02* | 0.028 | 0.011* | ? | ?
Cc1cccc(CNc2ccc(C(CC(N)=O)NC(=O)c3cccc(Br)c3)cc2[N+](=O)[O-])c1 (stereo not drawn) | / | / | / | 0.46 | 2 | -38 | / | / | / | / | / | /
COc1ccc(Cn2c(O)c(C=Nc3ccc(OC)cc3)c3ccccc3c2=O)cc1 | -10 | -5 | / | 1.2 | 8 | -113 | / | / | / | / | / | /
CC(CCc1ccccc1)NC(=O)C1CCCN(c2nnc(-n3cccc3)s2)C1 (stereo not drawn) | 0 | 1 | / | -4.4* | 7 | -5 | 0.0064 | 0.0049 | 0.03 | 0.008 | 0.015* | 0.011
O=C(Nc1ccccn1)c1ccc(COc2ccccc2Cl)o1 | 35 | -2 | -0.49 | -4* | -4 | -4 | 0.0069 | 0.0047 | 0.024* | 0.0073 | 0.015* | 0.01
CCOC(=O)c1nc(SC)n(C)c1C(=O)OCC | / | -5 | / | -0.76 | 4 | -5 | / | / | / | / | / | /
COc1c(Cl)cccc1-c1cn2ccc(C)cc2n1 | / | -8 | -1.4 | -0.33 | 2 | -7 | / | / | / | / | / | /
Cc1ccc2[nH]c(=O)cc(C(=O)OC(C)C)c2c1 | 0 | -2 | / | / | 2 | -3 | / | / | / | / | / | /
SMILES | WT yeast gro inh | RBBP9 inh | ROMK primary | KCC2 mod | 14-3-3 Bad inh | p47phox inh | KCC2 sec1 | KCC2 bumet counter | KCC2 secondary2 | HEK293 Tl flux | KCC2 ouabain | HEK counter2
Cc1cccc(Cn2c(O)c(N=NC(=S)Nc3ccccc3F)c3ccccc32)c1 | 5 | -3 | -0.36 | 6.8* | -15 | -7 | 0.011 | 0.031* | 0.037 | ? | ? | 0.011
CC(C)(C)NC(=S)N/N=C/c1c(Cl)cccc1Cl | / | 5 | / | 7.8* | -6 | -1 | 0.0075 | 0.0094* | 0.03 | 0.012* | 0.022 | 0.013*
CCOc1ccc(NC2c3ccccc3C(=O)N2Cc2ccco2)cc1 (stereo not drawn) | 14 | 5 | / | -4.2* | 6 | -6 | 0.0071 | 0.0055 | 0.028 | 0.0051* | 0.016* | 0.0086
COc1ccc(-n2nnc3c(=O)n(CC(=O)N4CCCc5ccccc54)cnc32)cc1 | 18 | 1 | / | -1.1 | / | / | / | / | / | / | / | /
Cc1ccc(N2C(=O)c3ccc(C(=O)N4CCN(Cc5ccccc5)CC4)cc3C2=O)cc1 | / | -5 | / | -0.024 | -4 | -8 | / | / | / | / | / | /
O=C(O)CCc1cc(I)c(Oc2ccc(O)c(I)c2)c(I)c1 | / | / | / | -4.1* | 14 | -93 | 0.007 | ? | 0.025* | 0.0069 | ? | 0.01
O=C(NC(=S)Nc1ccccc1N1CCCC1)c1ccc(F)cc1 | 50 | 4 | -0.41 | 16* | 1 | -8 | 0.018* | 0.05* | 0.035 | 0.048* | 0.039* | 0.015*
CS(=O)(=O)CCSc1ncccc1C(=O)NCc1cccs1 | / | -1 | / | / | -19 | -12 | / | / | / | / | / | /
O=C(NCCCc1ccccc1)c1cc([N+](=O)[O-])ccc1Cl | 13 | 6 | 0.51 | -7.5* | -2 | 0 | ? | 0.0045 | 0.02* | ? | 0.012* | 0.0098
